# Assay results as given in ChEMBL document CHEMBL4428051, “Preclinical Activity of New [1,2]Oxazolo[5,4-e]isoindole Derivatives in Diffuse Malignant Peritoneal Mesothelioma” (J Med Chem, 2016).
# The source made the active and inactive calls. No cut-off for these calls is given here.
# Key:
# [1] = tested on: Panel NCI-60 (60 carcinoma cell lines); test: Growth inhibition of human NCI60 cells at 10^-4 to 10^-8 M after 48 hrs by sulforhodamine B assay; format: functional, cell-based
# Tubulin (Sus scrofa) [2] = target: T1, Tubulin (Sus scrofa) (UniProt P02554+P02550); test: Inhibition of GTP-induced porcine tubulin polymerization at 10 uM measured every minute up to 60 mins relative to control; format: protein assay
# Outline: (§1)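 Test agent or taxol/vinorelbine was added at 10 μmol/L. Polymerization was started at 37 °C and followed by absorbance at 340 nm every minute up to 60 min.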
# Tubulin (Homo sapiens) [3] = target: T2, Tubulin (Homo sapiens) (UniProt P68371+Q9H4B7+P0DPH7+P68366+Q13509+Q71U36+P04350+Q3ZCM7+P07437+P68363+Q9BQE3+Q6PEY2+Q13885+Q9BVA1+Q9BUF5); test: Inhibition of tubulin polymerization in human MP4 cells at 10 nM after 24 hrs by Western blot analysis relative to soluble fraction of tubulin; format: cell-based
# Tubulin (Homo sapiens) [4] = target: T2, Tubulin (Homo sapiens); test: Inhibition of tubulin polymerization in human STO cells at 2 nM after 24 hrs by Western blot analysis relative to soluble fraction of tubulin; format: cell-based
# Homo sapiens [5] = species on record: Homo sapiens; test: Cell cycle arrest in human STO cells assessed as accumulation at G2/M phase at IC50 after 48 to 72 hrs by propidium iodide staining-based flow cytometric method; format: functional
# Outline: (§2)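 Cells exposed to drug or 1% (v/v) DMSO control for 48 and 72 h. Adherent and floating cells fixed in 70% EtOH, then stained 30 min at 4 °C with propidium iodide 50 μg/mL, RNase and 0.05% Nonidet-P40 in PBS. Flow cytometry read ≥30000 events; G1, S and G2/M percentages fitted with the Modfit model; mean of three independent experiments.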
# Homo sapiens [6] = species on record: Homo sapiens; test: Cell cycle arrest in human MP4 cells assessed as decrease in cell levels at S phase at IC50 after 48 to 72 hrs by propidium iodide staining-based flow cytometric method; format: functional; outline: as §2
# [7] = Cell cycle arrest in human STO cells assessed as mitotic cells at 2 nM after 72 hrs by MPM2 staining-based fluorescence microscopic analysis relative to control; format: functional
# Homo sapiens [8] = species on record: Homo sapiens; test: Cell cycle arrest in human MP4 cells assessed as decrease in cell levels at G1 phase at IC50 after 48 to 72 hrs by propidium iodide staining-based flow cytometric method; format: functional; outline: as §2
# Homo sapiens [9] = species on record: Homo sapiens; test: Cell cycle arrest in human STO cells assessed as decrease in cell levels at G1 phase at IC50 after 48 to 72 hrs by propidium iodide staining-based flow cytometric method; format: functional; outline: as §2
# [10] = Cell cycle arrest in human MP8 cells assessed as mitotic cells at 13 nM after 72 hrs by MPM2 staining-based fluorescence microscopic analysis relative to control; format: functional
# Homo sapiens [11] = species on record: Homo sapiens; test: Cell cycle arrest in human STO cells assessed as decrease in cell levels at S phase at IC50 after 48 to 72 hrs by propidium iodide staining-based flow cytometric method; format: functional; outline: as §2
# Homo sapiens [12] = species on record: Homo sapiens; test: Cell cycle arrest in human MP4 cells assessed as accumulation at G2/M phase at IC50 after 48 to 72 hrs by propidium iodide staining-based flow cytometric method; format: functional; outline: as §2
# [13] = Induction of apoptosis in human STO cells assessed as increase in caspase-3 catalytic activity by measuring DEVD-pNA hydrolysis at IC80 after 72 hrs by spectrofluorometric method relative to control; format: functional
# Outline: (§3)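 STO and MP4 cells were exposed 72 h to drug or to 1% (v/v) DMSO control, then washed, pelleted and lysed. Total protein was mixed with DEVD-pNA for 1 h at 37 °C. Hydrolysis was read fluorometrically, ex 380/em 460 nm, as relative fluorescence units. Mean of three independent experiments.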
# Homo sapiens [14] = species on record: Homo sapiens; test: Cell cycle arrest in human MP4 cells assessed as decrease in cell levels at S phase at IC50 to IC80 after 48 to 72 hrs by propidium iodide staining-based flow cytometric method; format: functional; outline: as §2
# [15] = Antitumor activity against human STO cells xenografted in athymic nude mouse assessed as tumor growth inhibition at 5 mg/kg, ip administrated every 7 days for 4 weeks starting from day 10 post tumor implantation relative to control; format: functional; details: read-out: TGI
# Outline: (§4)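 Female nude mice, 6−8 weeks old, given 10⁷ exponentially growing STO cells s.c. in the right flank; 8 mice/group. Drug in 10% DMSO/90% saline, 5 mg/kg ip q7dx4 from day 10 after inoculum; controls got vehicle. Tumour diameters caliper-measured weekly, TV = d²×D/2, TVI% = 100 − (mean TV treated/mean TV control × 100). Ki67 staining on formalin-fixed paraffin sections of tumours after the last treatment.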
# [16] = Growth inhibition of human STO cells after 72 hrs by MTS assay; format: functional
# Outline: (§5)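 DMPM lines were kept in DMEM F12 with 10% heat-inactivated FBS at 37 °C, 5% CO₂. 4500 cells/well were plated 24 h, then exposed 72 h to 0.1−100 μM; vehicle was 0.01% DMSO. MTS read at OD 490 nm and expressed as % of DMSO-treated cells. Eight replicates per condition, ≥3 independent repeats. IC50 and IC80 were taken graphically from dose–response curves.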
# Homo sapiens [17] = species on record: Homo sapiens; test: Cell cycle arrest in human MP4 cells assessed as decrease in cell levels at G1 phase at IC50 to IC80 after 48 to 72 hrs by propidium iodide staining-based flow cytometric method; format: functional; outline: as §2
# Homo sapiens [18] = test: Antitumor activity against human STO cells xenografted in athymic nude mouse assessed as suppression of cell proliferation at 5 mg/kg, ip administrated every 7 days for 4 weeks starting from day 10 post tumor implantation measured post last dose by Ki67 immunohistochemical staining-based assay; format: functional, organism-based; outline: as §4
# [19] = Toxicity in athymic nude mouse xenografted with human STO cells assessed as body weight loss at 5 mg/kg, ip administrated every 7 days for 4 weeks starting from day 10 post tumor implantation; format: organism-based; details: in vivo
# Outline: (§6)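 Female nude mice, 6−8 weeks old, with 10⁷ exponentially growing STO cells injected subcutaneously into the right flank. Eight mice per group, randomly assigned to vehicle control or treatment. Compound was given ip in 10% DMSO / 90% saline. Tumor diameters were measured weekly by caliper.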
# Homo sapiens [20] = species on record: Homo sapiens; test: Cell cycle arrest in human STO cells assessed as decrease in cell levels at G1 phase at IC50 to IC80 after 48 to 72 hrs by propidium iodide staining-based flow cytometric method; format: functional; outline: as §2
# WI-38 = test: Growth inhibition of human WI38 cells after 72 hrs by MTS assay; format: cell-based; details: WI-38, 72 h
# [21] = Toxicity in athymic nude mouse xenografted with human STO cells assessed as mortality at 5 mg/kg, ip administrated every 7 days for 4 weeks starting from day 10 post tumor implantation; format: organism-based; details: in vivo; outline: as §6
# Homo sapiens [22] = species on record: Homo sapiens; test: Cell cycle arrest in human STO cells assessed as decrease in cell levels at S phase at IC50 to IC80 after 48 to 72 hrs by propidium iodide staining-based flow cytometric method; format: functional; outline: as §2
# Tubulin (Homo sapiens) [23] = target: T2, Tubulin (Homo sapiens); test: Inhibition of tubulin polymerization in human STO cells at IC50 after 24 hrs by Western blot analysis relative to soluble fraction of tubulin; format: cell-based
# [24] = Cell cycle arrest in human MP8 cells assessed as mitotic cells at IC50 after 72 hrs by MPM2 staining-based fluorescence microscopic analysis relative to control; format: functional
# [25] = Induction of apoptosis in human MP4 cells assessed as increase in caspase-3 catalytic activity by measuring DEVD-pNA hydrolysis at IC80 after 72 hrs by spectrofluorometric method relative to control; format: functional; outline: as §3
# [26] = Cell cycle arrest in human STO cells assessed as mitotic cells at IC50 after 72 hrs by MPM2 staining-based fluorescence microscopic analysis relative to control; format: functional
# Homo sapiens [27] = species on record: Homo sapiens; test: Cell cycle arrest in human MP4 cells assessed as accumulation at G2/M phase at IC50 to IC80 by propidium iodide staining-based flow cytometric method; format: functional; details: TDE = time-dependent effect; outline: as §2
# Homo sapiens [28] = species on record: Homo sapiens; test: Cell cycle arrest in human STO cells assessed as accumulation at G2/M phase at IC50 to IC80 by propidium iodide staining-based flow cytometric method; format: functional; details: TDE = time-dependent effect; outline: as §2
# [29] = Growth inhibition of human MP8 cells after 72 hrs by MTS assay; format: functional; details: MP8, 72 h; outline: as §5
# [30] = Toxicity in athymic nude mouse xenografted with human STO cells assessed as drug tolerance at 5 mg/kg, ip administrated every 7 days for 4 weeks starting from day 10 post tumor implantation; format: organism-based; details: in vivo; outline: as §6
# [31] = Growth inhibition of human MP4 cells after 72 hrs by MTS assay; format: functional; outline: as §5
# Tubulin (Homo sapiens) [32] = target: T2, Tubulin (Homo sapiens); test: Inhibition of tubulin polymerization in human MP4 cells at IC50 after 24 hrs by Western blot analysis relative to soluble fraction of tubulin; format: cell-based
# Homo sapiens [33] = species on record: Homo sapiens; test: Induction of apoptosis in human MP4 cells assessed as increase in caspase-3 catalytic activity by measuring DEVD-pNA hydrolysis at IC50 to IC80 by spectrofluorometric method; format: functional, cell-based; details: TDE = time-dependent effect
# Homo sapiens [34] = species on record: Homo sapiens; test: Induction of apoptosis in human STO cells assessed as increase in caspase-3 catalytic activity by measuring DEVD-pNA hydrolysis at IC50 to IC80 by spectrofluorometric method; format: functional, cell-based; details: TDE = time-dependent effect
# [35] = Cell cycle arrest in human MP8 cells assessed as mitotic cells at 18 nM after 72 hrs by MPM2 staining-based fluorescence microscopic analysis relative to control; format: functional
# Tubulin (Sus scrofa) [36] = target: T1, Tubulin (Sus scrofa); test: Induction of GTP-induced porcine tubulin polymerization at 10 uM measured every minute up to 60 mins relative to control; format: protein assay; outline: as §1
# [37] = Cell cycle arrest in human STO cells assessed as mitotic cells at 1 nM after 72 hrs by MPM2 staining-based fluorescence microscopic analysis relative to control; format: functional
# T1 sequence (P02550 whole entry, looked up): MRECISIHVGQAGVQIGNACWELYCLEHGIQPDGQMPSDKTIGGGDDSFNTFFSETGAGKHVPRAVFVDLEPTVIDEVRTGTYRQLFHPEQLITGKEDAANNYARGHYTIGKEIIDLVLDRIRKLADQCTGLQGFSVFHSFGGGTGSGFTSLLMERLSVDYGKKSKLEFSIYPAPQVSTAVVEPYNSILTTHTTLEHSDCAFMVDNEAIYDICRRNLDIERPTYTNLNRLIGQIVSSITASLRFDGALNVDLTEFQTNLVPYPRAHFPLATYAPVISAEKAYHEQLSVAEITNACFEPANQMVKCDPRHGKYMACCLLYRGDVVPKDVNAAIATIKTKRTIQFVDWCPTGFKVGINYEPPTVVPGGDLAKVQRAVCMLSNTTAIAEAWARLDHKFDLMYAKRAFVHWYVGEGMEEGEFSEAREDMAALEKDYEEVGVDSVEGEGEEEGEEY
# T1 sequence (P02554 whole entry, looked up): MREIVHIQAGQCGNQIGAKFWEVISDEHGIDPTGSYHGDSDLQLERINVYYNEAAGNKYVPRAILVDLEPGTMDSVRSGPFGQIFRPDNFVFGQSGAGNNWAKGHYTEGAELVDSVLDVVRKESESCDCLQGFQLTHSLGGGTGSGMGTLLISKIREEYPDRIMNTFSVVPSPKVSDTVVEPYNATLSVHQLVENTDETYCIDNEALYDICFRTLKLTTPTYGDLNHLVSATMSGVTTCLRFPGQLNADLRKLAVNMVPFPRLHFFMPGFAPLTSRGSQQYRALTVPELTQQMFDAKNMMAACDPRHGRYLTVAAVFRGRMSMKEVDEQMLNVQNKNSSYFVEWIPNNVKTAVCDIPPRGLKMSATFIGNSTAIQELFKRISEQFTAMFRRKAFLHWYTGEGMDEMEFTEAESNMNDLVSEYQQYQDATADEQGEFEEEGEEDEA
structure (smiles),measurement,setting,value
COc1ccc(Cn2cc3c(c2-c2cc(OC)c(OC)c(OC)c2)CCc2cnoc2-3)cc1[N+](=O)[O-],growth inhibition (GI),[1],Active
COc1ccc(Cn2cc3c(c2-c2ccc(OC)cc2)CCc2cnoc2-3)cc1,growth inhibition (GI),[1],Active
COc1ccc(Cn2cc3c(c2-c2ccccc2)CCc2cnoc2-3)cc1,growth inhibition (GI),[1],Active
COc1ccc(Cn2cc3c(c2-c2cc(OC)c(OC)c(OC)c2)CCc2cnoc2-3)cc1,growth inhibition (GI),[1],Active
CCC1=C[C@@H]2CN(C1)Cc1c([nH]c3ccccc13)[C@@](C(=O)OC)(c1cc3c(cc1OC)N(C)[C@H]1[C@@](O)(C(=O)OC)[C@H](OC(C)=O)[C@]4(CC)C=CCN5CC[C@]31[C@@H]54)C2 [VINORELBINE],inhibition,Tubulin (Sus scrofa) [2],Active
same,inhibition,Tubulin (Homo sapiens) [3],Active
same,inhibition,Tubulin (Homo sapiens) [4],Active
same,Activity,Homo sapiens [5],Active
same,Activity,Homo sapiens [6],Active
same,Activity,[7],30 - 50%
same,Activity,Homo sapiens [8],Active
same,Activity,Homo sapiens [9],Active
same,Activity,[10],30 - 50%
same,Activity,Homo sapiens [11],Active
same,Activity,Homo sapiens [12],Active
COc1ccc(Cn2cc3c(c2-c2cc(OC)c(OC)c(OC)c2)CCc2cnoc2-3)cc1N,fold change (FC),[13],38.5
same,Activity,Homo sapiens [14],Active
same,inhibition in vivo at 5 mg/kg,[15],59%
same,IC50,[16],70 nM
same,inhibition,Tubulin (Sus scrofa) [2],Active
same,Activity,Homo sapiens [17],Active
same,Activity,Homo sapiens [18],Active
same,Activity,[19],Non-Toxic
same,Activity,Homo sapiens [20],Active
same,IC50,WI-38,> 100000 nM
same,Activity,[21],Non-Toxic
same,Activity,Homo sapiens [22],Active
same,inhibition,Tubulin (Homo sapiens) [23],Active
same,Activity,[24],30 - 50%
same,fold change (FC),[25],35
same,Activity,[26],30 - 50%
same,Activity,Homo sapiens [27],Tde
same,Activity,Homo sapiens [28],Tde
same,IC50,[29],130 nM
same,growth inhibition (GI),[1],Active
same,Activity,[30],Non-Toxic
same,IC50,[31],160 nM
same,inhibition,Tubulin (Homo sapiens) [32],Active
same,Activity,Homo sapiens [33],Tde
same,Activity,Homo sapiens [34],Tde
CC(=O)O[C@H]1C(=O)[C@@]2(C)[C@H]([C@H](OC(=O)c3ccccc3)[C@]3(O)C[C@H](OC(=O)[C@H](O)[C@@H](NC(=O)c4ccccc4)c4ccccc4)C(C)=C1C3(C)C)[C@]1(OC(C)=O)CO[C@@H]1C[C@@H]2O [PACLITAXEL],Activity,[35],30 - 50%
same,Activity,Homo sapiens [5],Active
same,Activity,Tubulin (Sus scrofa) [36],Active
same,Activity,Homo sapiens [6],Active
same,Activity,Homo sapiens [8],Active
same,Activity,Homo sapiens [9],Active
same,Activity,[37],30 - 50%
same,Activity,Homo sapiens [11],Active
same,Activity,Homo sapiens [12],Active
COc1ccc(Cn2cc3c(c2-c2ccc(O)cc2)CCc2cnoc2-3)cc1,growth inhibition (GI),[1],Active
COc1ccc(Cn2cc3c(c2-c2ccccc2)CCc2cnoc2-3)cc1N,growth inhibition (GI),[1],Active
